Tests used:
[1] = Tmax in CD1 mouse at 30 mg/kg, po by LC-MS/MS analysis; assay type: ADME, organism-based; details: in vivo
Method in brief: (§1)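 HCl salt dosed to CD1 mice in 30% PEG400/70% (10% HP-β-CD in water) (v/v), at 1 mg/mL for iv (5 mg/kg) or 3 mg/mL for oral gavage (30 mg/kg). Blood sampled at 0, 0.0833 (iv only), 0.25, 0.5, 1, 2, 4, 8 and 24 h, n = 3 per time point. Plasma levels measured by LC/MS/MS.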

[2] = Half life in CD1 mouse at 5 mg/kg, iv by LC-MS/MS analysis; assay type: ADME, organism-based; details: in vivo
Method in brief: (§2)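 HCl salt dosed to CD1 mice iv (1 mg/mL) or by oral gavage (3 mg/mL) in 30% PEG400/70% (10% HP-β-CD in water) (v/v). Blood sampled at 0, 0.0833 (iv only), 0.25, 0.5, 1, 2, 4, 8 and 24 h, n = 3 per time point. Plasma levels measured by LC/MS/MS.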

[3] = Half life in CD1 mouse at 30 mg/kg, po by LC-MS/MS analysis; assay type: ADME, organism-based; details: in vivo; method in brief: as §2
[4] = AUC in CD1 mouse at 30 mg/kg, po by LC-MS/MS analysis; assay type: ADME, organism-based; details: in vivo; method in brief: as §2
CYP2C8 = CYP2C8 (Homo sapiens, UniProt P10632); assay: Inhibition of human CYP2C8 at 10 uM; assay type: ADME
MCF7:TAM1 = assay: Antitumor activity against human MCF7:TAM1 cells xenografted in ovariectomized athymic Nude-Foxn1 mouse assessed as tumor growth inhibition at 30 mg/kg/day, po administered via gavage for 4 weeks relative to control; assay type: functional; details: 672 h, read-out: TGI
Method in brief: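 MCF-7:Tam1 tumours established in 4–6 week old female ovariectomized athymic nude mice given daily tamoxifen 1.5 mg/mouse. […] Fulvestrant 1 (mg/mouse)/week sc. Tumour volume measured weekly by calipers as length × width² × π/6.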

CYP2C9 = CYP2C9 (Homo sapiens, UniProt P11712); assay: Inhibition of human CYP2C9 at 10 uM; assay type: ADME
[5] = Volume of distribution at steady state in CD1 mouse at 5 mg/kg, iv by LC-MS/MS analysis; assay type: ADME, organism-based; details: in vivo; method in brief: as §1
[6] = Clearance in CD1 mouse at 5 mg/kg, iv by LC-MS/MS analysis; assay type: ADME, organism-based; details: in vivo; method in brief: as §2
CYP1A2 = CYP1A2 (Homo sapiens, UniProt P05177); assay: Inhibition of human CYP1A2 at 10 uM; assay type: ADME
[7] = Protein binding in plasma (unknown origin); assay type: ADME, cell-free; details: human
Method in brief: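 Protein binding reported as percent bound, ketoconazole as reference compound. Run by a contract lab.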

[8] = AUC in CD1 mouse at 5 mg/kg, iv by LC-MS/MS analysis; assay type: ADME, organism-based; details: in vivo; method in brief: as §2
CYP2C19 = CYP2C19 (Homo sapiens, UniProt P33261); assay: Inhibition of human CYP2C19 at 10 uM; assay type: ADME
[9] = Toxicity in human MCF7:TAM1 cells xenografted ovariectomized athymic Nude-Foxn1 mouse assessed as adverse sign t at 50 mg/kg/day, po administered via gavage for 4 weeks; assay type: organism-based; details: in vivo, 672 h
Method in brief: (§3)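 MCF-7:TAM1 tumors established in 4–6-week-old female ovariectomized athymic nude mice (nude/Foxn1) given tamoxifen 1.5 mg/mouse daily. […] Body weight tracked against pretreatment, with overt toxicity signs observed. Vehicle and tamoxifen (1.5 mg/mouse/day po) groups as comparators.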

[10] = Induction of thrombocytopenia in Sprague-Dawley rat assessed as platelet count […] at 25 mg/kg, po administered via gavage daily for 10 days (reference value: […]); assay type: organism-based; details: in vivo, 240 h
[11] = Intrinsic clearance in human hepatocytes assessed per million cells; assay type: ADME, cell-based, Hepatocyte; details: read-out: CLH
[12] = Half life in human hepatocytes; assay type: ADME, cell-based, Hepatocyte
[13] = Oral bioavailability in CD1 mouse at 30 mg/kg by LC-MS/MS analysis; assay type: ADME, organism-based; details: in vivo; method in brief: as §1
[14] = Cmax in CD1 mouse at 30 mg/kg, po by LC-MS/MS analysis; assay type: ADME, organism-based; set-up: dose 30 mg/kg, route oral; details: in vivo; method in brief: as §2
CYP3A4 = CYP3A4 (Homo sapiens, UniProt P08684); assay: Inhibition of human CYP3A4 at 10 uM; assay type: ADME
CYP2A6 = CYP2A6 (Homo sapiens, UniProt P11509); assay: Inhibition of human CYP2A6 at 10 uM; assay type: ADME
CYP2D6 = CYP2D6 (Homo sapiens, UniProt P10635); assay: Inhibition of human CYP2D6 at 10 uM; assay type: ADME
[15] = Kinetic solubility of the compound in pH 7.4 PBS buffer; assay type: physicochemical; details: read-out: Kinetic_solubility
Method in brief: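 Kinetic solubility in PBS at pH 7.4, progesterone as reference compound. Run by a contract lab.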

[16] = Toxicity in human MCF7:TAM1 cells xenografted ovariectomized athymic Nude-Foxn1 mouse assessed as effect on body weight at 50 mg/kg/day, po administered via gavage for 4 weeks; assay type: organism-based; details: in vivo, 672 h; method in brief: as §3
[17] = target: Voltage-gated inwardly rectifying potassium channel KCNH2 (Homo sapiens, UniProt Q12809); assay: Inhibition of human ERG stably expressed in HEK293 cells; assay type: cell-based
Method in brief: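 hERG inhibition measured in HEK293 cells stably transfected with the hERG gene, IC50 determined, dofetilide as positive control. Run by a contract lab.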

CYP3A4, sequence (P08684 whole entry): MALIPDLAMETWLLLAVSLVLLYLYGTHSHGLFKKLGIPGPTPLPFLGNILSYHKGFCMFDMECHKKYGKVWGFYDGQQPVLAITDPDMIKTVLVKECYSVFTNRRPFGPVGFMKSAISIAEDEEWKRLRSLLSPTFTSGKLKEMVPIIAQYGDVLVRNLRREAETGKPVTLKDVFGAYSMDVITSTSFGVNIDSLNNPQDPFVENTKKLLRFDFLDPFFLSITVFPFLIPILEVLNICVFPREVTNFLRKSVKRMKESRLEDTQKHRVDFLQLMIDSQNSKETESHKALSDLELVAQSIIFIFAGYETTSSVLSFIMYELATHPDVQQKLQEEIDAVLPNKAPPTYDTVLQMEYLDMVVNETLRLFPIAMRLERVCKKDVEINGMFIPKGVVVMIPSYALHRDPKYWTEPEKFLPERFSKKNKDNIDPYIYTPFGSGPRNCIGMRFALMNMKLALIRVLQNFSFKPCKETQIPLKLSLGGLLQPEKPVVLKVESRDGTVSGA
CYP2D6, sequence (P10635 whole entry): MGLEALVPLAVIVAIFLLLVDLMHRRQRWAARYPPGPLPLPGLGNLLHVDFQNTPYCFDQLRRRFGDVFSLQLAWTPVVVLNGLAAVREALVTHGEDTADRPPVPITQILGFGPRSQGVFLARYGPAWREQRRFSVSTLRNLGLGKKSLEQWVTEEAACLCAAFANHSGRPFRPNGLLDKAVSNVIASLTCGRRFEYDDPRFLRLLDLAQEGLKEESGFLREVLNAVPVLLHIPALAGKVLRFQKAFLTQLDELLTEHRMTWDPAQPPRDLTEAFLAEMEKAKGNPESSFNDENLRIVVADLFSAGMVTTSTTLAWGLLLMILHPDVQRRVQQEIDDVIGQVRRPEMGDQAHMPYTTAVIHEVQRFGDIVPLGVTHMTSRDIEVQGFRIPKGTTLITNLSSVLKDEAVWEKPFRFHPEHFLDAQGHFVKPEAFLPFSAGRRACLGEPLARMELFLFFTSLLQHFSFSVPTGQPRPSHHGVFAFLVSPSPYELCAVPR
CYP2C9, sequence (P11712 whole entry): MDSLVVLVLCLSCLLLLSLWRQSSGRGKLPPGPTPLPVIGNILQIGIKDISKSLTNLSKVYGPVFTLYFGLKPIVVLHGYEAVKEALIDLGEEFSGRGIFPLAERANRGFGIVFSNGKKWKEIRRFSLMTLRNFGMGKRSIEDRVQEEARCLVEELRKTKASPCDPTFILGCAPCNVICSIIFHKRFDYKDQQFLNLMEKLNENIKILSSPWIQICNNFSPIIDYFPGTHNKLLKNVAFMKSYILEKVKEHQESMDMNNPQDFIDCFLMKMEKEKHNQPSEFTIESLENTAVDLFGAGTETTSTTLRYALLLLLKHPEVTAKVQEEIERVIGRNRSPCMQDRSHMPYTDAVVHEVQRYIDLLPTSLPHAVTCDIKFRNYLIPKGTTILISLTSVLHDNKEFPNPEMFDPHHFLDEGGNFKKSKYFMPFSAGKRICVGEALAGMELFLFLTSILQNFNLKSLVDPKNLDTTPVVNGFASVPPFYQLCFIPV
CYP2C19, sequence (P33261 whole entry): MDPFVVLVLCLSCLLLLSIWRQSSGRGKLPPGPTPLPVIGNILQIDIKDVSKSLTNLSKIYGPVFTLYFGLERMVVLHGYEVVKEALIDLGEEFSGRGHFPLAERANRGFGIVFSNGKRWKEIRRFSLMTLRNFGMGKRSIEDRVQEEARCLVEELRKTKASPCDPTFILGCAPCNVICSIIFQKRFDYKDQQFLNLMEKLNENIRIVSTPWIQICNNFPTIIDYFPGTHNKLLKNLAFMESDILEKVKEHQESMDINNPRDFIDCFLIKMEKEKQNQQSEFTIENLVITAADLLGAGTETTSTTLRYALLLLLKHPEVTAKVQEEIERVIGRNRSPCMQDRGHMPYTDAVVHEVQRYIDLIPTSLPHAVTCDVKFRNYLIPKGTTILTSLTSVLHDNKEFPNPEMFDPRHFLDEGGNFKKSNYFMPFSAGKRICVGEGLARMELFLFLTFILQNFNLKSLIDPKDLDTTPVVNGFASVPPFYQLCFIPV
CYP1A2, sequence (P05177 whole entry): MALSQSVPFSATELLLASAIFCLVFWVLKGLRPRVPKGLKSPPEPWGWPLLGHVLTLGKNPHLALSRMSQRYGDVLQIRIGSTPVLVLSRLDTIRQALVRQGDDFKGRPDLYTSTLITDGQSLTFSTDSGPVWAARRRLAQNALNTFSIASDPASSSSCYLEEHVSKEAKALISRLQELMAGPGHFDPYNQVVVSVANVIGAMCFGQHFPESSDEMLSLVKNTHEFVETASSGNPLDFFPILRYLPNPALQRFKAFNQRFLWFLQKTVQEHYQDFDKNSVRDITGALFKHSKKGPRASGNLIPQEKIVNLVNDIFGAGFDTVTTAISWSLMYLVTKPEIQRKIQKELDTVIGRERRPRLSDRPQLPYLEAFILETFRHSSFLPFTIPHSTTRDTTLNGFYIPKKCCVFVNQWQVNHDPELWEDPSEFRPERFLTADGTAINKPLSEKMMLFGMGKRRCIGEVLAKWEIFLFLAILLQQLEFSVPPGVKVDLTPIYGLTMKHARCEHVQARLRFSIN
CYP2A6, sequence (P11509 whole entry): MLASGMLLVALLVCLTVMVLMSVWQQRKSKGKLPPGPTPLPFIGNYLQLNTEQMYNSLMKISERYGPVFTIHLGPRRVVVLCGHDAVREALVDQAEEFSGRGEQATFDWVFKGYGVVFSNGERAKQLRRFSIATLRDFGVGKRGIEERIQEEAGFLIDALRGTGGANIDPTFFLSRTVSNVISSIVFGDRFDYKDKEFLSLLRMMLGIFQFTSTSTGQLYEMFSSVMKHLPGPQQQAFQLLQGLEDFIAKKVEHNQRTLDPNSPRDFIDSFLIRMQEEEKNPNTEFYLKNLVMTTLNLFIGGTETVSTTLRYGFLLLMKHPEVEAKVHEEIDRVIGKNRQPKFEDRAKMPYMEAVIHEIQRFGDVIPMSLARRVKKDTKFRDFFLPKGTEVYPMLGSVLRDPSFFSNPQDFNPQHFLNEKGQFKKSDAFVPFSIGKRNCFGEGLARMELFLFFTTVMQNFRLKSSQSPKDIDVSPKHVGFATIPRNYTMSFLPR
CYP2C8, sequence (P10632 whole entry): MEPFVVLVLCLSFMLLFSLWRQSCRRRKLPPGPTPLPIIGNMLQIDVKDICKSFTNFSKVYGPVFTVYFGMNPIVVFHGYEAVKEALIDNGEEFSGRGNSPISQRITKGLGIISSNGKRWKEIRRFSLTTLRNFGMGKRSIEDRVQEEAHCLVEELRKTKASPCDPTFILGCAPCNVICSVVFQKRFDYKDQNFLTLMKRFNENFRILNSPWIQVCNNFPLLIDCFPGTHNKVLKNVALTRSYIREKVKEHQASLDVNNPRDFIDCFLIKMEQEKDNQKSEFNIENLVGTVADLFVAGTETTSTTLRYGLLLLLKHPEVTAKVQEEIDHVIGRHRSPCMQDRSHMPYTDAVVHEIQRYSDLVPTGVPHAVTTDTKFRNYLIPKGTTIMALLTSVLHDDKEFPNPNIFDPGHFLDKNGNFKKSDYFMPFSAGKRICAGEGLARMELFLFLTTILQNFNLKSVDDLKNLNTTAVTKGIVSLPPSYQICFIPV
Voltage-gated inwardly rectifying potassium channel KCNH2, sequence (Q12809 whole entry): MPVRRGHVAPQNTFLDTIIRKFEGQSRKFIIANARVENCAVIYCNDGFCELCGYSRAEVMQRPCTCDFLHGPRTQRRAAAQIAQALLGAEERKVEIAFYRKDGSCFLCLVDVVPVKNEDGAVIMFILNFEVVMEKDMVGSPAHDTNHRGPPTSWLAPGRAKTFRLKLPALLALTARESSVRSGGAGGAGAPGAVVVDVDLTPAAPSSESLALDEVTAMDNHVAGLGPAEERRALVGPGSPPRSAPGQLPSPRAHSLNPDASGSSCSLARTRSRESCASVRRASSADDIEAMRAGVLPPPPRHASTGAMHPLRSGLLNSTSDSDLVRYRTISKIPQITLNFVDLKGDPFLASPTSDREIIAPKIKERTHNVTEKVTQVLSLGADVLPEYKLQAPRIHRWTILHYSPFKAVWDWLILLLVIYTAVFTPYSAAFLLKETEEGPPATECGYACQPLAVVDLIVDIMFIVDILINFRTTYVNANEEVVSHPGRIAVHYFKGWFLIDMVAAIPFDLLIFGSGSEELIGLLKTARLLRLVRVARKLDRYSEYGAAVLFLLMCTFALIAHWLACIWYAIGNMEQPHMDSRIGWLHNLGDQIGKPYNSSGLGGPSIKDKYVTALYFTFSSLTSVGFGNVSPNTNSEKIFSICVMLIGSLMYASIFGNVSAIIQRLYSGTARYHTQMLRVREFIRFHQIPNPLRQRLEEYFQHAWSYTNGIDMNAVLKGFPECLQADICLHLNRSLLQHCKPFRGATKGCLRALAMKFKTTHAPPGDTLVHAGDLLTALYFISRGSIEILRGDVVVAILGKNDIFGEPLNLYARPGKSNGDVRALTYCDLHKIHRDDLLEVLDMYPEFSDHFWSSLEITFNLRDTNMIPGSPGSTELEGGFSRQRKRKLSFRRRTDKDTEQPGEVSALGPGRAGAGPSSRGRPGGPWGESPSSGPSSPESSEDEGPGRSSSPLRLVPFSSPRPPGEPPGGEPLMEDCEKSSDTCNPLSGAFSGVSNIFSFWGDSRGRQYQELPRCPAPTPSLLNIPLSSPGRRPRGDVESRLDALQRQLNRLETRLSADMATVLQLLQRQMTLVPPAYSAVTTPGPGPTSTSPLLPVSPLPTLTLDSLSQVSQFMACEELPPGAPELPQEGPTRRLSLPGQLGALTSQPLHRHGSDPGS

SMILES: CCS(=O)(=O)Nc1cc(-c2cn(C)c3c(=O)[nH]ccc23)cc2c1ccn2C(C)(c1ccccn1)c1ccccn1.Cl
- Tmax [1]: 0.25 h
- t1/2 [2]: 1.95 h
- t1/2 [3]: 2.9 h
- AUC [4]: 9.598 µg·h/mL
- inhibition at 10 µM (CYP2C8): 84.2%
- inhibition in vivo at 30 mg/kg/day (MCF7:TAM1): 106%
- inhibition at 10 µM (CYP2C9): 30.7%
- Vdss [5]: 1.49 L/kg
- clearance [6]: 1.53 L/h/kg
- inhibition at 10 µM (CYP1A2): 2.29%
- PPB [7]: 97.98%
- AUC [8]: 3.208 µg·h/mL
- inhibition at 10 µM (CYP2C19): 31.8%
- Activity [9]: Non-Toxic
- platelet count [10]: 1050 10^3/µL
- hepatocyte CLint [11]: 6.86 µL/min/1e6 cells
- t1/2 [12]: 3.37 h
- F [13]: 49%
- Cmax [14]: 3.09 µg/mL
- inhibition at 10 µM (CYP3A4): 50.6%
- inhibition at 10 µM (CYP2A6): 7.47%
- inhibition at 10 µM (CYP2D6): 14.5%
- solubility kinetic [15]: 73.4 µM
- Activity [16]: Non-Toxic
- IC50 [17]: 29.3 µM
